Assay outcomes (PubChem BioAssay)
Runt-CBFb FRET: inhibitors of RUNX1 Runt–CBFb binding, primary screen, biochemical, FRET, Cerulean-Runt, Venus-CBFb, uHTS; 220,000 compounds, 0.46% hits; Cerulean-Runt/Venus-CBFb FRET ratio 530/480, 1 h; inhibition, % at 20 µM; AID 1496, 2009; Runt-related transcription factor 1 (Homo sapiens) + Core-binding factor subunit beta …;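 active means inhibition over about 50% at 20 µM in the single-dose screen, limit read from the data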;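 further: 0% = DMSO wells and 100% = excess unlabeled CBFb competitor control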
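Buffer or medium: Tris pH 7.5 buffer with BSA. Assay system: Cerulean-labeled Runt domain protein. Amount: each fluorescent fusion protein 100 nM. Read-out basis: loss of energy transfer signal. Incubation: 1 h compound exposure, room temperature. Probe or stimulus: Venus-CBFb binding partner, 100 nM. Detection: FRET, excitation 422 nm, emission at 530 and 480 nm.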
Vif inh: HIV Vif self-association inhibitors, primary screen, imaging, HEK293T, single point; HEK293T cells, Vif self-association by quenched fluorescence, 24 h; inhibition, % at 7.49 µM; 340,000 compounds, 0.35% hits; AID 602346, 2012; in the data active means inhibition above about 50%, passing the limit was not always enough; inconclusive means no clear call, values can overlap the other calls; inactive means below about 31%
RanGTP-Imp inh: inhibitors of RanGTP-importin-beta interaction, primary screen, biochemical, FRET, CFP-Ran, YFP-importin-beta, homogeneous; cell-free CFP-Ran/YFP-importin-beta FRET ratio; AID 2216, 2009; 300,000 compounds, 1.1% hits; inhibition, % (test concentration not listed);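 active means more than half of the replicate wells show a fall in the fluorescence ratio signal beyond about 16%, limit read from the data, passing the limit was not always enough; inconclusive means exactly half of the replicate wells pass the set limit; inactive means fewer than half of replicates pass the limit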;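 further: 0% = DMSO wells and 100% = Ran loaded with GDP instead of GTP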
Rce1 inhib: yeast Rce1p protease inhibitors, primary screen, biochemical, fluorescence, cell-free homogeneous | AID 2563, 2010 | CAAX prenyl protease 2 (Saccharomyces cerevisiae (strain ATCC 204508 / S288c)), Q03530 | calls only | yeast membranes, quenched prenylated peptide cleavage fluorescence | 290,000 compounds, 0.27% hits;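 active means fall in fluorescence gain of 50% or more versus controls, with final raw signal at or below 3038400; inconclusive means same 50% fall but final raw signal above 3038400; inactive means fall in fluorescence gain under 50%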;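 further: plate controls were neutral control wells for no effect and wells lacking membranes for full effect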
Target sequence (Q03530 whole entry, looked up): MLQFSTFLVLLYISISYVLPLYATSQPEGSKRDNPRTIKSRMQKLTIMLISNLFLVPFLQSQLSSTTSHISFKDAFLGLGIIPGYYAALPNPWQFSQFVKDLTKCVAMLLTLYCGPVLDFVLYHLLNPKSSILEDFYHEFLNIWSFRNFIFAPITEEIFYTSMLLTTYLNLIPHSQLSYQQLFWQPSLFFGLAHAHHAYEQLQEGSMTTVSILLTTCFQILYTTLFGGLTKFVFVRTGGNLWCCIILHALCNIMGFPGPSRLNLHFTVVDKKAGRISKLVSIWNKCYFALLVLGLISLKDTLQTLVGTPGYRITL
Runt-SMMHC FRET: inhibitors of RUNX1 Runt–CBFb-SMMHC binding, primary screen, biochemical, FRET, Cerulean-Runt, Venus-CBFb-SMMHC, uHTS; Cerulean-Runt/Venus-CBFb-SMMHC FRET ratio 530/480, 1 h; inhibition, % at 20 µM; 220,000 compounds, 0.74% hits;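 active means mean inhibition across duplicate retests at 20 µM reaching about 50%, limit read from the data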;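 further: 0% = DMSO wells and 100% = wells with excess untagged CBFb-SMMHC; inhibitors lower the FRET ratio by blocking Runt binding to CBFb-SMMHC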
* = called active by the depositor; i = inactive; ? = inconclusive; . = no result shown; + = active, no number. An excerpt weighted towards active compounds, which were near 1.7% of everything screened.

SMILES | Runt-CBFb FRET | Vif inh | RanGTP-Imp inh | Rce1 inhib | Runt-SMMHC FRET
Cc1nc(S/C(=C/c2ccc(-c3cc(Cl)ccc3C)o2)C(=O)O)n[nH]1 | -13 | 52* | -13 | i | -91
CC1CCN(c2cc(C#N)c(C#N)cc2[N+](=O)[O-])CC1 | 0 | 90* | -1 | i | -1
CSCC(C)N1CCC(Oc2cccc(C(=O)NCc3ccccn3)c2)CC1 (stereo unspecified) | . | -2 | 30* | i | .
O=Cc1c(N2CCCCC2)nc2ccccn2c1=O | 1 | -7 | -3 | i | -4
CCCCn1c(N)c(N(CC)C(=O)c2ccccc2F)c(=O)[nH]c1=O | . | 1 | -2 | i | .
C[C@@H]1CN([C@H](C)CO)C(=O)c2c(c3ccccc3n2C)-c2ccccc2CO[C@@H]1CN(C)C(=O)Nc1ccccc1C(F)(F)F | . | 53* | . | . | .
Cc1ccccc1CS(=O)(=O)CC(O)CN1CCCC1=O (stereo unspecified) | . | -3 | -2 | i | .
CCCc1cc(NCC2CCCO2)n2c(nc3ccccc32)c1C#N (stereo unspecified) | 20 | -12 | 52* | i | 55*
N#C/C(=C\c1ccncc1)c1nc2c(s1)CCCC2 | 22 | -1 | ? | i | 87*
CC1(c2ccc3ccccc3c2)NC(=O)N(CC(=O)Nc2ncccc2O)C1=O (stereo unspecified) | . | 20 | . | . | .
CN1c2ccccc2-c2nc3ccccc3n2C1c1cccs1 (stereo unspecified) | 11 | -3 | ? | + | 30
CCOC(=O)Nc1ccc2c(CNC(C)c3ccccc3OC)cc(=O)oc2c1 (stereo unspecified) | . | -8 | 0 | i | .
CCC(=O)NCCc1c[nH]c2ccccc12 | -2 | 4 | 1 | i | -3
Cc1cc(C)c2c(N)c(-c3nc4ccccc4[nH]3)sc2n1 | 4 | -1 | 21* | i | 11
CCOC(=O)COc1nc2c(c(-c3ccco3)c1C#N)CCc1ccccc1-2 | -1 | -7 | -1 | i | 9
Cc1ccc(C23CC4CC(CC(CC(=O)N5CCOCC5)(C4)C2)C3)cc1 | -4 | . | 25* | i | -15
Fc1cccc(-c2cc3nc(-c4ccccc4)cc(N4CCC5(CC4)OCCO5)n3n2)c1 | 3 | -3 | 7 | + | 34
Cc1ccc(S(=O)(=O)c2cc(C#N)c(=O)[nH]c2N)cc1 | 19 | -1 | -2 | i | 107*
NC(=O)c1cccc(-c2ccnc3c2CC(C(=O)NCc2ccco2)O3)c1 (stereo unspecified) | . | -2 | . | . | .
O=C(O)CC1COc2ccccc2N1C(=O)c1ccccc1Cl (stereo unspecified) | 0 | 22 | ? | i | 0
O=C(COc1ccc2ccc(=O)oc2c1)NCCc1c[nH]c2ccc(F)cc12 | . | -9 | 3 | + | .
CC(=O)Cc1nsc(NC(=O)c2ccc(COc3ccccc3C)o2)n1 | . | 1 | -1 | i | .
C/C(=N\Nc1nc(-c2cc(C)ccc2C)cs1)c1cc2c(ccc3ccccc32)oc1=O | 64* | -2 | 64* | i | .
CCc1ccc(NC(=O)CSCc2ccc(C(=O)O)cc2)cc1 | 2 | -3 | -1 | i | -8
CCOC(=O)CNC(=O)c1cc2c(=O)[nH]c3ccc(C)cc3c2s1 | . | 2 | 0 | i | .
SMILES | Runt-CBFb FRET | Vif inh | RanGTP-Imp inh | Rce1 inhib | Runt-SMMHC FRET
CN1CCN(c2ccc(NC(=O)c3cccc(OCc4ccccc4)c3)cc2)CC1 | 3 | 8 | -2 | i | 0
COc1ccc(-c2cc3ccc(O)cc3oc2=O)cc1 | . | 12 | 128* | ? | .
Cn1c2ccccc2c(=O)c2ccc(C#CC3(N)CCCCC3)cc21 | . | -13 | 163* | i | .
CCC1C(=O)NCCN1C(=O)c1ccc2nc(Cc3cccc(Cl)c3)oc2c1 (stereo unspecified) | . | . | 3 | i | .
COc1ccc(CCNC(=O)c2cc3c(=O)n4cccc(C)c4nc3n(Cc3ccncc3)c2=N)cc1 | 105* | . | . | . | 132*
Cc1ccccc1C(=O)NCCCNC(=O)c1ccco1 | . | 4 | 3 | i | .
COc1cccc(-c2cc(NC=O)c3ncc(-c4cc(OC)c(OC)c(OC)c4)n3c2)c1 | . | 77* | . | . | .
CC(=O)c1cc2c(s1)-c1cc(F)ccc1OC2 | -54 | -12 | -39 | . | 88*
CC1(C(=O)NS(=O)(=O)c2ccc(F)cc2F)CCN1C(=O)CC(c1ccccc1)c1ccccc1 (stereo unspecified) | . | -2 | . | . | .
NC(=O)NC(Cc1ccccc1)C(=O)NNC(=O)COc1ccccc1Cl (stereo unspecified) | . | -4 | . | . | .
COCCn1c(=N)c(C(=O)NCc2ccco2)cc2c(=O)n3ccccc3nc21 | 11 | 4 | . | . | 41
CCOC(=O)c1cc2ccc3ccccc3c2oc1=O | . | -3 | 73* | i | .
O=c1cc(N2CCN(Cc3ccccc3)CC2)[nH]c(=O)n1Cc1ccc(F)cc1 | 2 | . | 42* | i | -1
COc1ccc(Cn2c(=N)c(C(=O)NC3CCCCC3)cc3c(=O)n4ccccc4nc32)cc1 | . | 12 | 28* | i | .
O=C(NCCc1ccc(F)cc1)c1ccc(NS(=O)(=O)c2ccc3[nH]c(=O)[nH]c3c2)cc1 | . | -5 | ? | . | .
CCNC1=C(Cl)C(=O)c2ccccc2C1=O | 2 | 4 | -3 | i | -3
COCCn1c(SCC(=O)Nc2ccc(OC)cc2OC)nc2ccccc2c1=O | . | 6 | 21* | i | .
COCCN(C(=O)CNC(=O)c1ccco1)C(C(=O)NC1CCCC1)c1cccc(OC)c1 (stereo unspecified) | . | 52* | ? | i | .
C(=C\c1nccc2c1[nH]c1ccccc12)/c1ccccc1 | 22 | -13 | 8 | i | 80*
O=C(c1ccc(Cl)c(Cl)c1)N(Cc1ccco1)c1ccc(O)cc1 | 3 | 54* | -3 | i | 0
CC(C)N1CCc2c(sc(NC(=O)c3ccc(S(=O)(=O)N4CCOCC4)cc3)c2C(N)=O)C1 | -5 | 11 | 49* | i | 2
Cc1ccc(NC2CCCN(C(=O)CCC3=NNC(=O)CC3)C2)cc1C (stereo unspecified) | . | 6 | 3 | i | .
CC1(C)[C@@H](O)CC[C@]2(C)C3C(O)C=C4[C@H]5C[C@@](C)(C(=O)O)CC[C@]5(C)CC[C@]4(C)[C@]3(C)CC[C@@H]12 (stereo partly specified) | -5 | . | 0 | i | -1
O=C(CNC(=O)OCc1ccccc1)Oc1ccc2ccc(=O)oc2c1 | . | 2 | 13 | i | .
